In ChEMBL document CHEMBL3098130, “Discovery of Novel Putative Inhibitors of UDP-GlcNAc 2-Epimerase as Potent Antibacterial Agents” (ACS Med Chem Lett, 2013):
Converted amounts (≈) assume the structure as drawn.

Columns and labels:
Type in all cases: functional
Staphylococcus aureus [1] = assay: Antibacterial activity against methicillin-resistant Staphylococcus aureus assessed as growth inhibition at 3 uM measured every 2 mins for 16 to 20 hrs by spectramax 96-well plate reader analysis; conditions: read-out: GI
Staphylococcus aureus [2] = assay: Antibacterial activity against methicillin-resistant Staphylococcus aureus assessed as growth inhibition at 10 uM measured every 2 mins for 16 to 20 hrs by spectramax 96-well plate reader analysis; conditions: read-out: GI
Staphylococcus aureus [3] = assay: Antibacterial activity against methicillin-resistant Staphylococcus aureus assessed as growth inhibition at 30 uM measured every 2 mins for 16 to 20 hrs by spectramax 96-well plate reader analysis; conditions: read-out: GI
Bacillus anthracis [4] = assay: Antibacterial activity against Bacillus anthracis Sterne assessed as growth inhibition at 3 uM measured every 2 mins for 16 to 20 hrs by spectramax 96-well plate reader analysis; conditions: read-out: GI
Bacillus anthracis [5] = assay: Antibacterial activity against Bacillus anthracis Sterne assessed as growth inhibition at 10 uM measured every 2 mins for 16 to 20 hrs by spectramax 96-well plate reader analysis; conditions: read-out: GI
Bacillus anthracis [6] = assay: Antibacterial activity against Bacillus anthracis Sterne assessed as growth inhibition at 30 uM measured every 2 mins for 16 to 20 hrs by spectramax 96-well plate reader analysis; conditions: read-out: GI
Bacillus subtilis = assay: Antibacterial activity against Bacillus subtilis 19659 assessed as growth inhibition measured for 3 days by broth microdilution method; conditions: Bacillus subtilis, 19659, 72 h; read-out: MIC
How it was run: (§1)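 MIC by broth microdilution against a panel of Gram-positive and Gram-negative strains (ATCC-type numbers where given). Run in triplicate on three different days.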

Staphylococcus aureus [7] = assay: Antibacterial activity against Staphylococcus aureus 13709 assessed as growth inhibition measured for 3 days by broth microdilution method; conditions: Staphylococcus aureus, 13709, 72 h; read-out: MIC; how it was run: as §1

Compound | inhibition of growth at 3 µM (Staphylococcus aureus [1]) [%] | inhibition of growth at 10 µM (Staphylococcus aureus [2]) [%] | inhibition of growth at 30 µM (Staphylococcus aureus [3]) [%] | inhibition of growth at 3 µM (Bacillus anthracis [4]) [%] | inhibition of growth at 10 µM (Bacillus anthracis [5]) [%] | inhibition of growth at 30 µM (Bacillus anthracis [6]) [%] | MIC (Bacillus subtilis) [µM] | MIC (Staphylococcus aureus [7]) [µM]
COc1ccc(-c2ccc(/C=C3/NC(=S)N(C(Cc4ccccc4)C(=O)O)C3=O)s2)cc1 (stereo not given) | 0 | 10 | 20 | 0 | 0 | 100 |  | 
O=C(O)[C@H](Cc1ccccc1)N1C(=O)/C(=C/c2ccc(-c3ccc(Cl)c(Cl)c3)o2)NC1=S |  |  |  |  |  |  | 6.8 (≈ 3.31 µg/mL) | 6.8 (≈ 3.31 µg/mL)
O=C(O)C(Cc1ccccc1)N1C(=O)/C(=C\c2ccc(-c3ccc(Cl)cc3)o2)NC1=S (stereo not given) | 10 | 20 | 90 | 0 | 70 | 100 |  | 
O=C1NC(=S)NC(=O)C1=Cc1ccc(-c2ccc(Br)c(Cl)c2)o1 |  |  |  |  |  | 96.6 |  | 
NC(=O)C(Cc1ccccc1)N1C(=O)/C(=C\c2ccc(-c3ccc(Cl)c(Cl)c3)o2)NC1=S (stereo not given) | 0 | 30 | 60 | 20 | 90 | 90 |  | 
N#CNC(=O)C(Cc1ccccc1)N1C(=O)/C(=C\c2ccc(-c3ccc(Cl)c(Cl)c3)o2)NC1=S (stereo not given) | 0 | 0 | 100 | 0 | 100 | 100 |  | 
CCC(C(=O)O)N1C(=O)/C(=C\c2ccc(-c3ccc(Cl)c(Cl)c3)o2)NC1=S (stereo not given) | 0 | 0 | 90 | 0 | 100 | 90 |  | 
O=C(O)C(Cc1ccccc1)N1C(=O)/C(=C\c2ccc(-c3ccc(Cl)c(Cl)c3)o2)NC1=S (stereo not given) | 20 | 90 | 100 | 110 | 110 | 110 |  | 
O=C(O)C(Cc1ccccc1)N1C(=O)/C(=C\c2ccc(-c3cccc(Cl)c3)o2)NC1=S (stereo not given) | 0 | 0 | 10 | 10 | 0 | 90 |  | 
O=C(NS(=O)(=O)C(F)(F)F)C(Cc1ccccc1)N1C(=O)/C(=C\c2ccc(-c3ccc(Cl)c(Cl)c3)o2)NC1=S (stereo not given) | 0 | 80 | 90 | 70 | 100 | 100 |  | 
O=C(O)C(Cc1ccccc1)N1C(=O)/C(=C\c2ccc(-c3cc(Cl)cc(Cl)c3)o2)NC1=S (stereo not given) | 0 | 10 | 90 | 0 | 0 | 100 |  | 
CCC(C(=O)NS(C)(=O)=O)N1C(=O)/C(=C\c2ccc(-c3ccc(Cl)c(Cl)c3)o2)NC1=S (stereo not given) | 0 | 0 | 0 | 10 | 0 | 20 |  | 
O=C(O)C(Cc1ccccc1)N1C(=O)/C(=C\c2ccc(-c3ccc(Br)cc3)s2)NC1=S (stereo not given) | 20 | 90 | 90 | 80 | 100 | 100 |  | 
O=C(O)C(Cc1ccccc1)N1C(=O)/C(=C\c2ccc(-c3ccc(OC(F)(F)F)cc3)o2)NC1=S (stereo not given) | 0 | 10 | 100 | 10 | 100 | 100 |  | 
